# High-throughput results deposited in PubChem by several laboratories.
# Cardiac RTF inh: cardiac RTF calcium sensitivity inhibitors, primary screen, biochemical, IANBD-TnC fluorescence, EC70 calcium; AID 493244, 2011; Troponin I, cardiac muscle (Homo sapiens) + Troponin T, cardiac muscle (Homo sapiens) + …; hit rate 0.12% among 340,000; IANBD-labeled cardiac RTF, Ca2+ fluorescence; inhibition, % at 7.15 µM;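 active = inhibition above the mean inhibition of all tested compounds plus 3 SD, cut at about 17% in these data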;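 also: assay run at fixed EC70 calcium of 1.6 mM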
# Tn6 DDE FP: inhibitors of Tn6 peptide binding to fibrin DD(E), primary screen, biochemical, fluorescence polarization, human fibrin, Tn6 probe; Fibrinogen beta chain (Homo sapiens), P02675; Fibrin DD(E) TRITC-Tn6 fluorescence polarization displacement; inhibition, % at 8.3 µM; hit rate 0.21% among 370,000; AID 720509, 2013;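 active = inhibition above a per-campaign cutoff: mean of compounds within control limits plus 3 SD, cut at about 15% in these data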
# Target sequence (P02675 whole entry, looked up): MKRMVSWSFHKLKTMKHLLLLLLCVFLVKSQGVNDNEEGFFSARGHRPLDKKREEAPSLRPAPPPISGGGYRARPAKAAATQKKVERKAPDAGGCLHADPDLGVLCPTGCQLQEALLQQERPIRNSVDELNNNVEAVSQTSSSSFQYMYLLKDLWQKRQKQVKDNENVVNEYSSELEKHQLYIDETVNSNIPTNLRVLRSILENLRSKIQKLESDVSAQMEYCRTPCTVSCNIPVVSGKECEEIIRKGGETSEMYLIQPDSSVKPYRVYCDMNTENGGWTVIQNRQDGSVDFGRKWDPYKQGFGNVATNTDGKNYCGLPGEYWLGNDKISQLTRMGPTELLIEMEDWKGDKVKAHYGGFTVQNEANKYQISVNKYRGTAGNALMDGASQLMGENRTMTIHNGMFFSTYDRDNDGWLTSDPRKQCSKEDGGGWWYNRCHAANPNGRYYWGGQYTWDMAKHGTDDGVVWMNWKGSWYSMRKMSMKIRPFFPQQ
# RTF Ca sens act: cardiac RTF calcium sensitivity activators, primary screen, biochemical, IANBD-TnC fluorescence, EC20 calcium; Troponin I, cardiac muscle (Homo sapiens) + Troponin T, cardiac muscle (Homo sapiens) + …; IANBD-labeled TnC RTF fluorescence at EC20 calcium; 0% EC20 calcium, 100% full calcium; activation, % at 7.2 µM; hit rate 0.24% among 340,000; AID 493008, 2010;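 active = activation above the mean over all tested compounds plus 3 SD, cut at about 30% in these data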;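 also: rise in fluorescence read as greater calcium sensitivity of cardiac thin filaments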
# DDE Tn7 FP inh: inhibitors of Tn7 peptide binding to fibrin DD(E), primary screen, biochemical, fluorescence polarization, human fibrin, Tn7 probe | FP displacement of FITC-Tn7 peptide from fibrin DD(E); 0% = median of compound wells per plate | inhibition, % at 8.3 µM | hit rate 0.13% among 370,000 | AID 720508, 2013;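 active = inhibition above the mean of compounds falling within the control limits plus 3 SD of them, cut at about 14% in these data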
#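 Assay system: human fibrin DD(E). Input: DD(E) 2 µM final. Medium: Tris buffer with calcium and detergent, pH 7.8. Compound dosing: single point at 8.3 µM. Timing: 10 min plus 3 h, room temperature. Technique: fluorescence polarization of the labelled Tn7 tracer. Read-out: percent inhibition. Replicates: singlicate testing.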
# CRFR2-BP antag: antagonists of CRF-BP/CRF-R2 complex, primary screen, cell-based, HEK293, calcium dye fluorescence, uHTS. CRF-induced calcium fluorescence. inhibition, % at 11.8 µM. hit rate 0.59% among 350,000. AID 588475, 2011;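 active = inhibition of the ligand-induced calcium signal above about 50% at the single tested concentration, limit read from the data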
# CRFR2-BP ag: agonists of CRF-BP/CRF-R2 complex, primary screen, cell-based, HEK293, calcium dye fluorescence, uHTS; CRF-binding protein / CRF receptor 2 complex (human); calcium dye fluorescence (FLIPR); percent of saturating CRF peptide response; activation, % at 13.2 µM; hit rate 0.46% among 350,000; AID 588473, 2011;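 active = activation of at least 50%, plus an integration ratio under a set limit after plate pattern correction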
# Tn6 DDE ctr: counter-screen for inhibitors of Tn6 peptide binding to fibrin DD(E); hit rate 2% among 680; inhibition, % at 8.3 µM; AID 720621; shares compounds with Tn6 DDE FP; TRITC-Tn6 fluorescence polarization displacement; 0% = median of compound wells, not DMSO;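 active = inhibition above the mean of test compounds lying between the control limits plus 3 SD of those, cut at about 14% in these data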
# Tn6 DDE conf: inhibitors of Tn6 peptide binding to fibrin DD(E), confirmation, biochemical, fluorescence polarization, human fibrin, Tn6 probe | shares compounds with Tn6 DDE FP | FP displacement of TRITC-Tn6 peptide from DD(E); 0% = per-plate median of test wells | inhibition, % at 8.3 µM | AID 720631, 2013 | hit rate 10% among 680;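 active = inhibition above the mean of compounds lying within the control limits plus 3 SD, cut at about 16% in these data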
# Hits are given with their value; - = inactive; . = not tested or not shown. Shown are actives, neighbours in structure and some others; about 1.4% of the full set was active somewhere.
SMILES,Cardiac RTF inh,Tn6 DDE FP,RTF Ca sens act,DDE Tn7 FP inh,CRFR2-BP antag,CRFR2-BP ag,Tn6 DDE ctr,Tn6 DDE conf
O=C(CC1C(=O)NCCN1C(=O)Nc1ccc(F)cc1F)Nc1cc(Cl)ccc1Cl (stereo not given),-,-,-,-,-,-,.,.
COC(=O)[C@]12C[C@H](CC(=O)NCc3ccccc3)C(=O)N(Cc3ccc(Cl)cc3Cl)C1=C[C@H](C1CCCC1)O[C@@H]2C,.,-,.,-,.,.,.,.
Cc1cc(N2C(=O)C(=O)/C(=C(/O)c3ccccc3)C2c2cccs2)no1 (stereo not given),-,21,-,-,-,-,-,-
COc1cc(OC)c2ccc(=O)oc2c1C(CCN1CCCC1)c1ccc2c(c1)OCO2 (stereo not given),-,-,-,-,-,-,.,.
O=C(Cn1nnc(-c2ccccc2F)n1)Nc1ccc(F)cc1F,.,16,.,-,.,.,-,-
c1ccc(CCN2CCN=C2Nc2ccccc2)cc1,-,-,-,-,-,-,.,.
Cc1cc(C)cc(OC(C)CCN2CCC(C(O)(c3ccccc3)c3ccccc3)CC2)c1 (stereo not given),.,-,.,-,.,.,.,.
CC1(C)c2ccccc2N2CC(=O)N(CC(N)=O)C21C (stereo not given),-,76.3,39.7,-,-,-,-,-
COC(=O)c1ccc2c(c1)C(C)(C)C(/C=C/c1ccccc1O)=[N+]2C,-,58,-,-,-,53,-,-
Cc1ccc(NC(=O)O/N=C/c2ccc(Br)cc2)cc1,-,-,-,-,-,-,.,.
COc1ccc(CN(C)C[C@@H]2OCCCC[C@H](C)Oc3ccc(NC(=O)Nc4ccc(F)cc4)cc3C(=O)N([C@H](C)CO)C[C@H]2C)cc1,.,-,.,-,-,-,.,.
CC(=O)N1CCSc2ccc(S(=O)(=O)NCCc3cccc(C)c3)cc21,-,16,-,-,-,-,-,-
CC(C)(C)/C(COc1ccccc1[N+](=O)[O-])=N/O,-,-,-,-,-,-,.,.
CC(=O)N1CCN=C1SCc1ccc(Br)cc1,-,20,-,-,-,-,-,-
Fc1cccc(Cl)c1CNc1ccc(N2CCCC2)cc1,-,20,-,-,-,-,-,-
CCOC(=O)CNC(=O)Nc1cccc(Cl)c1C,-,52,-,-,-,-,-,-
Cc1ccc(-c2cc(C(=O)NN=Cc3cccc(Oc4ccccc4)c3)[nH]n2)cc1C,.,19.1,.,-,.,.,-,-
CC(O)(c1cccc(F)c1)c1nc(-c2cccc3cccnc23)cs1 (stereo not given),.,-,.,-,.,.,.,.
Cc1cc2ncc(S(=O)(=O)C(C)(C)C)c(N)n2n1,-,17,-,-,-,-,-,-
COc1ccc(S(=O)(=O)N[C@H]2CC[C@H](CCNC(=O)c3ccccc3F)O[C@@H]2CO)cc1,.,-,.,-,.,.,.,.
CCOCCCn1c(=S)[nH]c2cc(C(=O)NCC(OC)OC)ccc2c1=O,-,16,-,-,-,-,-,-
CCC(Sc1nc2ncccc2[nH]1)C(=O)NC1CCCC1 (stereo not given),-,18.0,-,-,-,-,-,-
COc1ccc(S(=O)(=O)N2CCOC2CNC(=O)C(=O)NCCc2ccccc2)cc1OC (stereo not given),-,-,-,-,-,-,.,.
CC(C)CNC(=O)OCc1cn(Cc2cc(F)ccc2F)nn1,.,-,.,-,.,.,.,.
CC(C)C(Cl)=NOC(=O)Nc1ccc(S(N)(=O)=O)cc1,-,16,-,-,-,-,-,-
SMILES,Cardiac RTF inh,Tn6 DDE FP,RTF Ca sens act,DDE Tn7 FP inh,CRFR2-BP antag,CRFR2-BP ag,Tn6 DDE ctr,Tn6 DDE conf
c1ccc2nc(-c3ccc(N4CCOCC4)cc3)ccc2c1,-,-,-,-,-,-,.,.
CN(CC#Cc1ccccc1)C(N)=NC(=O)/C=C/c1cccc(C(F)(F)F)c1,.,-,.,-,.,.,.,.
O=C1c2cccc(NCCCNCCO)c2C(=O)c2cccc(NCCCNCCO)c21,-,21,-,-,-,-,-,32
O=C(C1CCCCC1)N1CCN(c2ccccc2F)CC1,-,42,-,-,-,-,-,-
C[C@@H]1CN([C@@H](C)CO)C(=O)Cc2cc(NC(=O)Nc3ccc(F)cc3)ccc2O[C@@H]1CN(C)Cc1ccc(Cl)c(Cl)c1,-,-,-,-,-,-,.,.
CCn1nnnc1SCC(=O)Nc1nc(C)c(C)s1,-,16,-,-,-,-,-,-
Cc1ccccc1NC1=NC(=S)N(c2ccccc2)C12CCOC(C)(C)C2 (stereo not given),-,-,-,-,-,-,.,.
COc1ccc(-c2cc(C(=O)Nc3ccccc3)on2)cc1,-,22,-,-,-,-,-,-
COC(=O)c1sc(S(=O)(=O)N2CCCCC2)c(C(=O)OC)c1C,-,-,-,-,-,-,.,.
CCCCCn1c(=O)[nH]c2cc(C(=O)NCCCN3CCC(C)CC3)ccc2c1=O,-,18,-,-,-,-,-,-
O=C(Nc1ccccc1N1CCCC1)c1cc(Cl)ccc1Cl,-,-,-,-,-,-,.,.
Cc1cccnc1NC(=O)Nc1cccc(F)c1,.,-,.,-,-,-,.,.
COc1cc(Cl)c(C)cc1NC(=O)CSc1ccccc1,-,-,-,-,-,-,.,.
Cn1c(NCC2CCCCC2)nc2cc(-c3ccsc3)sc2c1=O,.,-,.,-,.,.,.,.
CS(=O)(=O)N1CCN=C1SCc1ccc(Br)cc1,-,-,-,-,-,-,.,.
CC(C)C(=O)NCCc1nc2ccccc2n1CCOc1ccccc1,-,15.4,-,-,-,-,-,-
